Laboratory results as given in PMC3498903 (Journal of medicinal chemistry, 2012).
“Also recorded” adds a separate entry of the source. Where a name gives a salt, the structure may show the parent alone. Read-outs that look alike come from different tables or passages of the source.

Key:
HFF cells = test: In vitro toxicity assay on HFF host cells; type: cell-based, human; conditions: HFF used as host cells in the parasite assay
mice = test: In vivo toxicity in uninfected mice dosed orally; conditions: for Day of Death: Challenge None, B7 mice; for toxic effects on oral dosing (survival, well-being criteria): gavage daily for nine days, 100mg/kg
[1] = tested on: T. gondii TgGoatUS4 oocysts; test: Mouse model of T. gondii oocyst infection, TgGoatUS4 oocysts; type: in vivo, Toxoplasma gondii; conditions: 25 or 100 mg/kg, versus untreated infected mice
In short: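 Mice, 5 per group, were challenged orally with TgGoatUS4 oocysts that had been sporulated in 2% sulfuric acid and neutralised with 3.3% NaOH. Test compound was given at 100 or 25 mg/kg as a 1 mL suspension by oral gavage in 1% DMSO/5% PEG 400/94% of 0.5% CMC. Controls were compound-only and untreated infected mice. Survival was observed daily, with tachyzoites sought in tissue smears.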

[2] = tested on: THdhxgTRP tachyzoites transfected with pLK47; test: Insertional mutagenesis experiments: selection of resistant mutants; type: cell-based, Toxoplasma gondii; conditions: prolonged incubation (six weeks); data not shown
T. gondii tachyzoites = test: In vitro inhibition of T. gondii tachyzoites; type: cell-based, Toxoplasma gondii; conditions: for MIC50 / MIC90: T. gondii tachyzoites in vitro; for activity against T. gondii tachyzoites in words: in vitro, only MIC50 ≤ 1 μM considered active
[3] = tested on: P. falciparum D6 (CDC/Sierra Leone); test: Malaria SYBR Green I-based fluorescence; type: cell-based; conditions: Plasmodium falciparum, D6, 72 h, read-out: D6 IC50
P. falciparum TM91-C235 = test: Malaria SYBR Green I-based fluorescence; type: cell-based, Plasmodium falciparum; conditions: for IC50: Plasmodium falciparum, 72 h; for efficacy against TM91-C235 compared with D6: comparison of IC50 values of the two strains
RH-YFP tachyzoites = test: Determination of static or cidal effects on RH-YFP tachyzoites; type: cell-based, Toxoplasma gondii; conditions: 1 μM; for static or cidal effect: Conditions A-D, growth assessed at days 11, 17, 25; for duration of treatment giving a cidal effect: compound removed after treatment
[4] = Hydrolytic stability on incubation in THF and buffer; conditions: mixture of THF and buffer (pH 7.4 or pH 8.5); data not shown
T. gondii Me-49 oocysts = test: Mouse model of T. gondii oocyst infection, ME49 oocysts; type: in vivo, Toxoplasma gondii; conditions: 25 or 100 mg/kg, versus untreated infected mice
In short: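 […] female mice (~25 g), 5 per group. Each mouse received test compound at 100 or 25 mg/kg (2.5 or […], 1.0 mL) by oral gavage in 1% DMSO/5% PEG 400/94% of 0.5% CMC, with or without 100 acid-sporulated, NaOH-neutralised ME49 oocysts orally. Controls were compound-only and oocyst-only groups. Mice were observed daily for survival. Infection was confirmed by tachyzoites in tissue smears.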

## 2-((2,4-bis(trifluoromethyl)phenyl)carbamoyl)-4-chlorophenyl(2-hydrazinyl-2-oxoethyl) (methyl)carbamate hydrochloride [Compound 14b]
HFF cells
  Toxicity: >1000 nM
mice; 25 mg/kg oral gavage
  Day of Death: None
mice; 100 mg/kg oral gavage
  Day of Death: None
mice
  toxic effects on oral dosing (survival, well-being criteria): all mice were alive and appeared healthy
[1]
  increased survival: 1 days
[2]
  growth of insertional mutant parasites in the presence of compound: No parasite growth

## 5-chloro-2-hydroxy-N-(3,4,5-trimethoxyphenyl)benzamide [Compound 3q]
T. gondii tachyzoites
  MIC50: >1 µM
  MIC90: >1 µM
  activity against T. gondii tachyzoites in words: devoid of activity; also recorded: inactive

## 5-chloro-2-hydroxy-N-(5-methoxy-2-methylphenyl)benzamide [Compound 3x]
T. gondii tachyzoites
  MIC50: >1 µM
  MIC90: >1 µM

## 5-chloro-N-(3-cyano-4-fluorophenyl)-2-hydroxybenzamide [Compound 3t]
T. gondii tachyzoites
  MIC50: >1 µM
  MIC90: >1 µM

## CCN(CC)CCCC(C)Nc1ccnc2cc(Cl)ccc12 (stereo not drawn) [Chloroquine, reference compound]
[3]
  IC50: 7 nM
P. falciparum TM91-C235; read-out: C235 IC50
  IC50: 89 nM

## CC(C)(C)c1cccc(NC(=O)c2cc(Cl)ccc2O)c1 [Compound 3i, N-(3-tert-butylphenyl)-5-chloro-2-hydroxybenzamide]
T. gondii tachyzoites
  activity against T. gondii tachyzoites in words: much more active than 3l
HFF cells
  Toxicity: >1000 nM
P. falciparum TM91-C235; read-out: C235 IC50, multi-drug resistant strain TM91-C235, 72 hours
  IC50: > 6500 nM
P. falciparum TM91-C235
  efficacy against TM91-C235 compared with D6: two-fold higher IC50
RH-YFP tachyzoites
  static or cidal effect: parasitostatic; also recorded: static effect
[2]
  growth of insertional mutant parasites in the presence of compound: No parasite growth

## O=C(Nc1cc(C(F)(F)F)cc(C(F)(F)F)c1)c1cc(Cl)ccc1O [Compound 3j]
T. gondii tachyzoites
  activity against T. gondii tachyzoites in words: promising activity
HFF cells
  Toxicity: >1000 nM
P. falciparum TM91-C235
  efficacy against TM91-C235 compared with D6: equally effective
RH-YFP tachyzoites
  static or cidal effect: parasitocidal; also recorded: cidal
  duration of treatment giving a cidal effect: cidal effect after four days of treatment
[2]
  growth of insertional mutant parasites in the presence of compound: No parasite growth

## O=C(Nc1ccc([N+](=O)[O-])cc1Cl)c1ccccc1O [Compound 3k, N-(2-chloro-4-nitrophenyl)-2-hydroxybenzamide]
T. gondii tachyzoites
  activity against T. gondii tachyzoites in words: eliminated activity altogether

## COc1ccc(NC(=O)c2cc(Cl)ccc2O)cc1OC [Compound 3v, 5-chloro-N-(3,4-dimethoxyphenyl)-2-hydroxybenzamide]
T. gondii tachyzoites
  activity against T. gondii tachyzoites in words: devoid of activity

## O=C(Nc1cccc(OC(F)F)c1)c1cc(Cl)ccc1O [Compound 3z, 5-chloro-N-(3-(difluoromethoxy)phenyl)-2-hydroxybenzamide]
T. gondii tachyzoites
  MIC50: >1 µM
  MIC90: >1 µM

## Nc1ccc(NC(=O)c2cc(Cl)ccc2O)c(Cl)c1 [Compound 5, N-(4-amino-2-chlorophenyl)-5-chloro-2-hydroxybenzamide hydrochloride]
T. gondii tachyzoites
  activity against T. gondii tachyzoites in words: all activity was lost; also recorded: destroyed

## O=C(Oc1ccc(Cl)cc1C(=O)Nc1ccc([N+](=O)[O-])cc1Cl)c1ccccc1 [Compound 7a, 4-chloro-2-((2-chloro-4-nitrophenyl)carbamoyl)phenyl benzoate]
T. gondii tachyzoites
  activity against T. gondii tachyzoites in words: apparent increase in potency over 4
HFF cells
  Toxicity: >1000 nM
P. falciparum TM91-C235
  efficacy against TM91-C235 compared with D6: equally effective
RH-YFP tachyzoites
  static or cidal effect: parasitocidal; also recorded: cidal
  duration of treatment giving a cidal effect: cidal effect after four days of treatment
[2]
  growth of insertional mutant parasites in the presence of compound: No parasite growth
[4]
  stability against hydrolysis: hydrolytically labile

## COC(=O)[C@@H]1CCCN1C(=O)Oc1ccc(Cl)cc1C(=O)Nc1ccc([N+](=O)[O-])cc1Cl [Compound 7b, (S)-1-(4-chloro-2-((2-chloro-4-nitrophenyl)carbamoyl)phenyl) 2-methyl pyrrolidine-1,2-dicarboxylate]
[4]
  stability against hydrolysis: much more stable against hydrolysis

## O=C(Nc1ccc([N+](=O)[O-])cc1Cl)c1cc(Cl)ccc1OC(=O)N1CCOCC1 [Compound 7c, 4-chloro-2-((2-chloro-4-nitrophenyl)carbamoyl)phenyl morpholine-4-carboxylate]
T. gondii tachyzoites
  activity against T. gondii tachyzoites in words: devoid of activity
[4]
  stability against hydrolysis: much more stable against hydrolysis

## CN1CCN(C(=O)Oc2ccc(Cl)cc2C(=O)Nc2ccc([N+](=O)[O-])cc2Cl)CC1 [Compound 7d, 4-chloro-2-((2-chloro-4-nitrophenyl)carbamoyl)phenyl 4-methylpiperazine-1-carboxylate]
T. gondii tachyzoites
  activity against T. gondii tachyzoites in words: modest activity; also recorded: devoid of activity
[4]
  stability against hydrolysis: much more stable against hydrolysis

## CN(CC(=O)NN)C(=O)Oc1ccc(Cl)cc1C(=O)Nc1ccc([N+](=O)[O-])cc1Cl.Cl [Compound 14a, 4-chloro-2-((2-chloro-4-nitrophenyl)carbamoyl)phenyl (2-hydrazinyl-2-oxoethyl)(methyl) carbamate hydrochloride]
HFF cells
  Toxicity: >1000 nM
P. falciparum TM91-C235
  efficacy against TM91-C235 compared with D6: equally effective
RH-YFP tachyzoites
  static or cidal effect: cidal
  duration of treatment giving a cidal effect: cidal effect after ten days of treatment
mice; 25 mg/kg oral gavage
  Day of Death: None
mice; 100 mg/kg oral gavage
  Day of Death: None
mice
  toxic effects on oral dosing (survival, well-being criteria): all mice were alive and appeared healthy
T. gondii Me-49 oocysts
  increased survival: 1 days

## N-(2,3-dihydrobenzo[b][1,4]dioxin-6-yl)-2-hydroxybenzamide [Compound 3ab]
T. gondii tachyzoites
  MIC50: >1 µM
  MIC90: >1 µM
  activity against T. gondii tachyzoites in words: devoid of activity; also recorded: inactive

## N-(2,4-dichlorophenyl)-5-chloro-2-hydroxybenzamide [Compound 3n]
T. gondii tachyzoites
  activity against T. gondii tachyzoites in words: slight activity; also recorded: active

## N-(2,4-difluorophenyl)-5-chloro-2-hydroxybenzamide [Compound 3o]
T. gondii tachyzoites
  MIC50: >1 µM
  MIC90: >1 µM
  activity against T. gondii tachyzoites in words: inactive

## N-(2-chloro-5-nitrophenyl)-5-methyl-2-hydroxybenzamide [Compound 3m]
T. gondii tachyzoites
  activity against T. gondii tachyzoites in words: decreased potency; also recorded: inactive; also recorded: about one-half as active as 4
